The source made the active and inactive calls. Bridge positions count the residues as written; N and C are the ends. Square brackets hold non-standard residues; d marks the D form. Peptide text beside a SMILES is read from it. * marks the point of attachment. X1 = OC[C@H]1O[C@@H](O[C@H]2[C@H](O)[C@@H](O)[C@H](*)O[C@@H]2CO)[C@H](O)[C@@H](O)[C@H]1O; βGlc = OC[C@H]1O[C@@H](*)[C@H](O)[C@@H](O)[C@@H]1O; Dap = NC[C@H](N)C(=O)O; Aib = CC(C)(N)C(=O)O
How the values were obtained:
Vasopressin V1a receptor = Vasopressin V1a receptor (Homo sapiens, UniProt P37288); experiment: Activation of human 3X-HA N-tagged AVP1a expressed in CHO-K1 cells incubated for 10 mins by cell Western assay; type: cell-based
Vasopressin V1a receptor, sequence (P37288 whole entry): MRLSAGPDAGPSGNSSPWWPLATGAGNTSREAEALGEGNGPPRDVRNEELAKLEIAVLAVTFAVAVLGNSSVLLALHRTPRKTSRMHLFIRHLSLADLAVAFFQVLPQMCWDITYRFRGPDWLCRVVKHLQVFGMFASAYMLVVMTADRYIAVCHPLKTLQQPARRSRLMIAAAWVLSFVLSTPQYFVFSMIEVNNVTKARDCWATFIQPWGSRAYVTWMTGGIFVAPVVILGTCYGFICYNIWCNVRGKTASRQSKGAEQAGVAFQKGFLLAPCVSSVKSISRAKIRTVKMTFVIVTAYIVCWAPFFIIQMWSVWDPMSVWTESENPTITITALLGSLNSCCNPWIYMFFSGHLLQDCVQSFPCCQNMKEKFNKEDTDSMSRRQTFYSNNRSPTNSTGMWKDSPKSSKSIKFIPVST
Summary of the method: (§1)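 In-cell Western read-out of ERK MAPK activation in CHO cells expressing the human receptor (OTR, AVP1a or AVP1b). Potency reported as mean ± SEM of N = 3 independent experiments.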

Oxytocin receptor = molecular target: T1, Oxytocin receptor (Homo sapiens, UniProt P30559); experiment: Activation of human 3X-HA N-tagged OTR expressed in CHO-K1 cells incubated for 10 mins by cell Western assay; type: cell-based; summary of the method: as §1
T1 sequence (P30559 whole entry): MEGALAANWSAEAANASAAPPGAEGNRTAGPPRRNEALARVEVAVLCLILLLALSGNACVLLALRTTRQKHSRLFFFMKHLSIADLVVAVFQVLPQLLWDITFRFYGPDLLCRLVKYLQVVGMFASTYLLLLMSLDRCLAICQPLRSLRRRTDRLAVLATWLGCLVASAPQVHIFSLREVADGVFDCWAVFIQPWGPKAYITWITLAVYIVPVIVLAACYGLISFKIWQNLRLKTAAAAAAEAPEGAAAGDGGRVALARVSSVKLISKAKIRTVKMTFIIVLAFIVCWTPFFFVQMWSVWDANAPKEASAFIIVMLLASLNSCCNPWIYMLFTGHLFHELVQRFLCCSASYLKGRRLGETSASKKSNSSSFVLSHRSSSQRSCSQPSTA

Vasopressin V1b receptor = molecular target: T2, Vasopressin V1b receptor (Homo sapiens, UniProt P47901); experiment: Activation of human 3X-HA N-tagged AVP1b expressed in CHO-K1 cells incubated for 10 mins by cell Western assay; type: cell-based; summary of the method: as §1
T2 sequence (P47901 whole entry): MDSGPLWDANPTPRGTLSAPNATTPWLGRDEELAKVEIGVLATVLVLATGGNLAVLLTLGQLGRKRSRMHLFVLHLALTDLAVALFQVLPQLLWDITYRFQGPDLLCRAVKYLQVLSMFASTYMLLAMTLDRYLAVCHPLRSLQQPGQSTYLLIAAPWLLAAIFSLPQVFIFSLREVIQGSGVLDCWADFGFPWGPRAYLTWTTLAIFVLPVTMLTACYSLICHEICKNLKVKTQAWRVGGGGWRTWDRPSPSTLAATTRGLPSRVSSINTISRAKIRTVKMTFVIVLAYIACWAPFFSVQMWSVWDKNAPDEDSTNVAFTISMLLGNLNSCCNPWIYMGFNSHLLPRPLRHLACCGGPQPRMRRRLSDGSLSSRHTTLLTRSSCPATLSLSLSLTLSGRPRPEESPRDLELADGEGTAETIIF

Mus musculus = experiment: Antinociceptive activity against CD-1 mouse assessed as pain relief at 10 mg/kg, iv measured after 2 hrs by tail flick test; type: functional, organism-based
Summary of the method: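 Male CD-1 mice dosed at 10 mg/kg by intravenous injection into the tail vein. Vehicle, oxytocin and morphine groups run alongside. Tail flick in 52 °C water with a 10 s cutoff. Mean ± SEM, N = 5 mice/group.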

SMILES	EC50 (Vasopressin V1a receptor)	EC50 (Oxytocin receptor; cho-k1) [nM]	EC50 (Vasopressin V1b receptor)	EC50 (Oxytocin receptor) [nM]	Activity (Mus musculus)
CC[C@H](C)[C@@H]1NC(=O)[C@H](Cc2ccc(O)cc2)NC(=O)[C@@H](N)CC(=O)NC[C@@H](C(=O)N2CCC[C@H]2C(=O)NC(C)(C)C(=O)N[C@H](CO[C@@H]2O[C@H](CO)[C@@H](O)[C@H](O)[C@H]2O)C(N)=O)NC(=O)[C@H](CC(N)=O)NC(=O)[C@H](CCC(N)=O)NC1=O	Not Active	0.28	Not Active	–	–
CC[C@H](C)[C@@H]1NC(=O)[C@H](Cc2ccc(O)cc2)NC(=O)[C@@H](N)CCC(=O)NC[C@@H](C(=O)N2CCC[C@H]2C(=O)NC(C)(C)C(=O)NCC(=O)N[C@@H](CO[C@@H]2O[C@H](CO)[C@@H](O)[C@H](O)[C@H]2O)C(N)=O)NC(=O)[C@H](CC(N)=O)NC(=O)[C@H](CCC(N)=O)NC1=O	Not Active	–	Not Active	0.06	Active
CC[C@H](C)[C@@H]1NC(=O)[C@H](Cc2ccc(O)cc2)NC(=O)[C@@H](N)CSSC[C@@H](C(=O)N2CCC[C@H]2C(=O)N[C@@H](CC(C)C)C(=O)NCC(N)=O)NC(=O)[C@H](CC(N)=O)NC(=O)[C@H](CCC(N)=O)NC1=O	–	–	–	–	inactive
CN1CC[C@]23c4c5ccc(O)c4O[C@H]2[C@@H](O)C=C[C@H]3[C@H]1C5	–	–	–	–	Active
CC[C@H](C)[C@@H]1NC(=O)[C@H](Cc2ccc(O)cc2)NC(=O)[C@@H](N)CC(=O)NC[C@@H](C(=O)N2CCC[C@H]2C(=O)N[C@@H](CC(C)C)C(=O)NCC(N)=O)NC(=O)[C@H](CC(N)=O)NC(=O)[C@H](CCC(N)=O)NC1=O (H-DYIQN[Dap]PLG-NH2; lactam 1-6)	Not Active	–	Not Active	–	Active
CC[C@H](C)[C@@H]1NC(=O)[C@H](Cc2ccc(O)cc2)NC(=O)[C@@H](N)CC(=O)NC[C@@H](C(=O)N2CCC[C@H]2C(=O)N[C@@H](CC(C)C)C(=O)NCC(=O)N[C@@H](CO[C@@H]2O[C@H](CO)[C@@H](O[C@@H]3O[C@H](CO)[C@H](O)[C@H](O)[C@H]3O)[C@H](O)[C@H]2O)C(N)=O)NC(=O)[C@H](CC(N)=O)NC(=O)[C@H](CCC(N)=O)NC1=O (H-DYIQN[Dap]PLGS(X1)-NH2; lactam 1-6)	Not Active	–	Not Active	160	–
CC[C@H](C)[C@@H]1NC(=O)[C@H](Cc2ccc(O)cc2)NC(=O)[C@@H](N)CC(=O)NC[C@@H](C(=O)N2CCC[C@H]2C(=O)N[C@@H](CC(C)C)C(=O)N[C@@H](CO[C@@H]2O[C@H](CO)[C@@H](O[C@@H]3O[C@H](CO)[C@H](O)[C@H](O)[C@H]3O)[C@H](O)[C@H]2O)C(N)=O)NC(=O)[C@H](CC(N)=O)NC(=O)[C@H](CCC(N)=O)NC1=O (H-DYIQN[Dap]PLS(X1)-NH2; lactam 1-6)	Not Active	–	Not Active	0.54	–
CC[C@H](C)[C@@H]1NC(=O)[C@H](Cc2ccc(O)cc2)NC(=O)[C@@H](N)CCC(=O)NC[C@@H](C(=O)N2CCC[C@H]2C(=O)N[C@@H](CC(C)C)C(=O)NCC(N)=O)NC(=O)[C@H](CC(N)=O)NC(=O)[C@H](CCC(N)=O)NC1=O (H-EYIQN[Dap]PLG-NH2; lactam 1-6)	Not Active	–	Not Active	–	–
CC[C@H](C)[C@@H]1NC(=O)[C@H](Cc2ccc(O)cc2)NC(=O)[C@@H](N)CCC(=O)NC[C@@H](C(=O)N2CCC[C@H]2C(=O)N[C@@H](CC(C)C)C(=O)N[C@@H](CO[C@@H]2O[C@H](CO)[C@@H](O)[C@H](O)[C@H]2O)C(N)=O)NC(=O)[C@H](CC(N)=O)NC(=O)[C@H](CCC(N)=O)NC1=O (H-EYIQN[Dap]PLS(βGlc)-NH2; lactam 1-6)	Not Active	–	Not Active	0.73	–
CC[C@H](C)[C@@H]1NC(=O)[C@H](Cc2ccc(O)cc2)NC(=O)[C@@H](N)CCC(=O)NC[C@@H](C(=O)N2CCC[C@H]2C(=O)NC(C)(C)C(=O)N[C@@H](CO[C@@H]2O[C@H](CO)[C@@H](O)[C@H](O)[C@H]2O)C(N)=O)NC(=O)[C@H](CC(N)=O)NC(=O)[C@H](CCC(N)=O)NC1=O (H-EYIQN[Dap]P[Aib]S(βGlc)-NH2; lactam 1-6)	Not Active	–	Not Active	220	–

— ChEMBL document CHEMBL5223184, “Structure-Based Design of Glycosylated Oxytocin Analogues with Improved Selectivity and Antinociceptive Activity” (ACS Med Chem Lett, 2023)
